Screening data (PubChem)
A selection: hits, their analogues and other compounds. The true share with any hit is near 1.2%.
proCasp3 act = activators of human procaspase-3 D3A mutant, primary screen, biochemical, absorbance, PC-3 D3A mutant, single concentration; hit rate 0.11% among 330,000; AID 463141, 2010; activation, % at 8.5 µM; recombinant procaspase-3 D3A, Ac-DEVD-pNA absorbance 405 nm;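 active = activation above the mean of all tested compounds plus 3 SD, cut at about 21% in these data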;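 note: 0% = DMSO alone and 100% = DMSO wells spiked with extra 5 µM PC-3 D3A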
Target sequence (P42574 whole entry D9A/D28A/D175A): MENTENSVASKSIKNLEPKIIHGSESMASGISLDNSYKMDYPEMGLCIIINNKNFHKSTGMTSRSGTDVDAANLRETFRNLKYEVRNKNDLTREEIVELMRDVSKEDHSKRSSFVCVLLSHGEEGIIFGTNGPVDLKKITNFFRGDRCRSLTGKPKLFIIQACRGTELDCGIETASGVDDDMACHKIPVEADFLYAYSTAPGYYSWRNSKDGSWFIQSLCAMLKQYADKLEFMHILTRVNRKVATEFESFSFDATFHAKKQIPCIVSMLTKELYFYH
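Test system: Procaspase-3 D3A mutant; medium: Zinc-free HEPES/NaCl buffer with 0.01% Triton X-100 at pH 7.4; reagent: DEVD-pNA substrate; doses: one concentration, 8.5 µM nominal, 0.8% DMSO; times: 1 h preincubation plus 2 h reaction at 25 °C; signal: Epi-absorbance at 405 nm of released p-nitroaniline, 0 and 120 min; replicates: singlicate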
procasp7 counter = procaspase-7 activators, primary screen, counter-screen for procaspase-3 activator project, biochemical, absorbance, HTS, human; Caspase-7 (Homo sapiens), P55210; recombinant procaspase-7, Ac-DEVD-pNA absorbance 405 nm; D23A/D198A/D206A triple mutant, cannot self-cleave; scale: DMSO 0, 5 µM enzyme 100; activation, % at 8.5 µM; hit rate 0.093% among 330,000; AID 463210, 2010;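 active = percent activation above the screen-wide mean plus 3 SD, cut at about 25% in these data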
Target sequence (P55210 whole entry D23A/D198A/D206A): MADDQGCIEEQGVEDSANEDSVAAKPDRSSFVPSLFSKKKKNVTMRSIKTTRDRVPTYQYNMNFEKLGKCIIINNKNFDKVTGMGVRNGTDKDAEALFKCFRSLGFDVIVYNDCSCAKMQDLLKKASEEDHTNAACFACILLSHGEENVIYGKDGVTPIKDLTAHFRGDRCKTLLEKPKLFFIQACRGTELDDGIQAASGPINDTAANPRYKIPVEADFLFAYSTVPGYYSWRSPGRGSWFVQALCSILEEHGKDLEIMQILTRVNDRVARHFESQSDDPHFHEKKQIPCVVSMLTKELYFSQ
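Assay system – Uncleavable procaspase-7 mutant enzyme · Quantity – 2 µM procaspase-7 mutant as dispensed · Times – 1 h preincubation, 2 h reaction · Dosing – single nominal 8.5 µM compound dose, 0.8% DMSO final · Buffer or medium – Zinc-free 50 mM HEPES buffer, pH 7.4, with NaCl and Triton X-100 · Detection – Epi-absorbance of released pNA at 405 nm, two timepoints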
MsrA inhibitor = bovine MsrA enzyme inhibitors, primary screen, biochemical, absorbance, HTS; Methionine sulfoxide reductase A (Bos taurus); purified bovine MsrA, absorbance read-out; inhibition, % at 15.5 µM; hit rate 0.75% among 360,000; AID 651718, 2012;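 note: 0% = vehicle wells with enzyme and 100% = reference inhibitor wells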
bovine MsrA act = bovine MsrA enzyme activators, primary screen, biochemical, absorbance, HTS | Methionine sulfoxide reductase A (Bos taurus) | purified bovine MsrA, absorbance read-out | activation, % at 10.6 µM | hit rate 0.3% among 360,000 | AID 602163, 2012; in the data active = activation above about 7.5%;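 note: 0% = vehicle and 100% = reference activator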
MsrA inh confirm = bovine MsrA inhibitors, retest, confirmation, biochemical, absorbance, HTS; purified bovine MsrA, absorbance read-out; hit rate 41% among 2,300; shares compounds with MsrA inhibitor; inhibition, % at 15.5 µM;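 note: coupled to thioredoxin reductase with NADPH and selenocystamine and DMSO as substrate; 0% = vehicle only and 100% = full effect of reference inhibitor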
* hit, by the source's call. Cut-off read from the data, not from the text of the source, unless noted: active = inhibition above about 4.5%; inactive = the rest.

What do the screens show for `CCCc1nc2c(C)cc(Br)cn2c1Cc1cccc(Cl)c1`?
MsrA inhibitor: 1

Results for COc1cc(C(=O)N/C(=C\c2cn(C)c3ccccc23)C(=O)N2CCN(C)CC2)cc(OC)c1OC ?
MsrA inhibitor: 3; bovine MsrA act: -4

How did Cc1ccc(C)c(/C(O)=C2\C(=O)C(=O)N(CCCN3CCOCC3)C2c2cccnc2)c1 (stereo not given) do in these assays?
MsrA inhibitor: 16*; bovine MsrA act: -5; MsrA inh confirm: 0

How did Cc1cccc(NC(=S)NC(=O)/C=C/c2ccco2)c1 do in these assays?
proCasp3 act: -10; procasp7 counter: -12; MsrA inhibitor: 25*; bovine MsrA act: -5; MsrA inh confirm: 1

What do the screens show for `Cn1c2c(c(=O)n(C)c1=O)C(C(F)(F)F)(C(F)(F)F)N=C(c1ccccc1Cl)N2`?
proCasp3 act: -2; procasp7 counter: -3; MsrA inhibitor: 9.1*; bovine MsrA act: -3; MsrA inh confirm: 6.7*

What do the screens show for `Cc1ccc(/C=N/NC(=O)c2cccc([N+](=O)[O-])c2)o1`?
proCasp3 act: -2; procasp7 counter: 7; MsrA inhibitor: 5.2*; bovine MsrA act: -3; MsrA inh confirm: 4.9*

What do the screens show for `Cc1cccc(-c2nnc(NC(=O)c3ccco3)s2)c1`?
proCasp3 act: 1; procasp7 counter: -8; MsrA inhibitor: 4.8*; bovine MsrA act: -4; MsrA inh confirm: 2

Results for Cc1ccc(S(=O)(=O)NC(CCCNC(=O)OCc2ccccc2)C(=O)O)cc1 (stereo not given) ?
MsrA inhibitor: 0

Results for C[C@@H]1CN(c2ccc(N3CCN(C(=O)OC(C)(C)C)C[C@@H]3C)cc2C#N)CCN1Cc1ccccc1 ?
MsrA inhibitor: -1

Results for Cc1ccc(NC(=S)/C(C#N)=C2/Nc3ccccc3S2)cc1 ?
MsrA inhibitor: 3; bovine MsrA act: -7

How did COc1cc(/C=N/NC(=O)c2cn(-c3cccc(C)n3)cn2)ccc1O do in these assays?
proCasp3 act: -1; procasp7 counter: 9; MsrA inhibitor: 4.7*; bovine MsrA act: -6; MsrA inh confirm: 4

What do the screens show for `O=Cc1ccc(-c2cccc(C(=O)O)c2)o1`?
proCasp3 act: 0; procasp7 counter: -1; MsrA inhibitor: 4.7*; bovine MsrA act: -3; MsrA inh confirm: 2

How did O=c1[nH]c(/C=C/c2ccc(Br)cc2)nc2ccccc12 do in these assays?
proCasp3 act: 3; procasp7 counter: -1; MsrA inhibitor: -1; bovine MsrA act: 0

How did COc1ccc(/C=N/Nc2nccnc2Cl)cc1 do in these assays?
proCasp3 act: 1; procasp7 counter: -4; MsrA inhibitor: 4.7*; bovine MsrA act: -5; MsrA inh confirm: 2

Results for CCCCN1CC(N2CCCC2)CS1(=O)=O (stereo not given) ?
MsrA inhibitor: 1

How did COc1cc(/C=N/NC(=O)c2nc(C)cc(C)n2)ccc1O do in these assays?
proCasp3 act: 0; procasp7 counter: 1; MsrA inhibitor: 5; bovine MsrA act: -5

What do the screens show for `O=C1N=C(N2CCOCC2)S/C1=C\c1cccnc1`?
proCasp3 act: 9; procasp7 counter: 15; MsrA inhibitor: 2; bovine MsrA act: 1

How did COC(=O)[C@]12C[C@H](CC(=O)NCc3cccs3)C(=O)N(CCC3=CCCCC3)C1=C[C@H](COCc1ccccc1)O[C@@H]2C do in these assays?
MsrA inhibitor: -1

What do the screens show for `Cc1ccc(S(=O)(=O)NCC2CCN(C(=O)C(=O)c3cccs3)CC2)cc1`?
MsrA inhibitor: 1

Results for C(=C\c1nc2ccccc2[nH]1)/c1ccccc1 ?
proCasp3 act: -1; procasp7 counter: 0; MsrA inhibitor: 4.7*; bovine MsrA act: -9; MsrA inh confirm: 4

Results for CC(=O)c1ccc(NC(=O)/C(=C\c2cccs2)NC(=O)c2ccco2)cc1 ?
proCasp3 act: -4; procasp7 counter: 9; MsrA inhibitor: 5.0*; bovine MsrA act: -13; MsrA inh confirm: 4.7*

How did O=C(NC12CC3CC(CC(C3)C1)C2)c1ccccc1 do in these assays?
proCasp3 act: -1; procasp7 counter: 12; MsrA inhibitor: -2; bovine MsrA act: -2

Results for COc1cccc(-c2ccc3c(c2)[C@@H]2C[C@H]4[C@@H](CN2CC3)[C@H](C)ON4C)c1 ?
MsrA inhibitor: 3

How did CCOC(=O)C1=CCC(c2ccccc2)N(S(C)(=O)=O)C1 (stereo not given) do in these assays?
MsrA inhibitor: -1

Results for O=C(/C=C(\Nc1cc(Cl)c(Cl)c(Cl)c1)c1ccccc1)c1ccccc1 ?
MsrA inhibitor: 0

How did Cc1nc(N)sc1C(=O)N/N=C/c1cccnc1 do in these assays?
proCasp3 act: -3; procasp7 counter: 0; MsrA inhibitor: 5.8*; bovine MsrA act: -5; MsrA inh confirm: 3

How did C[C@@H]1C=CCCO[C@]12C(=O)Nc1ccccc12 do in these assays?
MsrA inhibitor: 0

What do the screens show for `CCC(=O)OCCNc1cc(Sc2nc3ccccc3[nH]2)c2nonc2c1[N+](=O)[O-]`?
proCasp3 act: -19; procasp7 counter: -17; MsrA inhibitor: 5.0*; bovine MsrA act: -17; MsrA inh confirm: 2

How did COc1ccccc1CCn1cnc(-c2cccc(F)c2)c1C(C)C do in these assays?
MsrA inhibitor: 0

What do the screens show for `O=C(NN1C(=O)C2C3C=CC(C4CC34)C2C1=O)c1ccc(Cl)c(Cl)c1` (stereo not given)?
proCasp3 act: 0; procasp7 counter: 6; MsrA inhibitor: 1; bovine MsrA act: -7

Results for COC(=O)c1c(C)c2c(C)cc3ccccn3c-2c1C(=O)OC ?
proCasp3 act: -1; procasp7 counter: 5; MsrA inhibitor: 4.7*; bovine MsrA act: -2; MsrA inh confirm: 3

What do the screens show for `CCOC(=O)Cn1cc(/C=C(/C#N)C(=O)NC(C)C)c2ccccc21`?
proCasp3 act: -3; procasp7 counter: -3; MsrA inhibitor: 2; bovine MsrA act: -3

What do the screens show for `O=C(C(=O)N1CCN(S(=O)(=O)c2ccc(Cl)cc2)CC1)c1cccc(C(F)(F)F)c1`?
MsrA inhibitor: 1

How did CCOC(=O)N[C@H](C(=O)N1CCC[C@H]1C(=O)NCCc1ccccc1Cl)C1CCCCC1 do in these assays?
MsrA inhibitor: -1

Results for COC(=O)C1=C(C)N(C)C(=NCc2ccc(C(F)(F)F)cc2)NC1c1cccc(F)c1 (stereo not given) ?
MsrA inhibitor: -1

How did CCCC(=O)OC[C@H]1CN([C@H](C)c2ccccc2)S(=O)(=O)c2c(F)cccc2O1 do in these assays?
MsrA inhibitor: -1
